In PubChem BioAssay:
Active and inactive are the calls of the source.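 Rule for the calls, unless noted: active = potentiation averaged over duplicate wells exceeding buffer-only control mean by more than 3 SD; inactive = the rest.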

Tested on: not listed separately
Assay: nonspecific flux increase, KCNQ1-free cells – parental CHO cells, counter-screen for KCNQ1 potentiator project (AID 493006;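 active = duplicate-averaged activation above buffer control mean plus 5 SD of those controls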)
Conditions: parental CHO-K1 cells, FluxOR thallium flux, at 10 µM; active compounds read high
Summary of the method: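 Test system: parental CHO-K1 cells, FluxOR dye-loaded / Probe or stimulus: potassium plus thallium depolarizing stimulus, 5x stock 12.5 mM K2SO4, Tl2SO4 / Timing: overnight 37 °C plating, 90 min dye, 20 min dark compound / Measured by: kinetic thallium-flux fluorescence / Read-out: max-minus-min fluorescence over baseline, percent of buffer-to-R-L3 span / Benchmarks: buffer and R-L3 controls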

Question: Which activation does the source give for `CCCn1c(=S)[nH]c2ccccc2c1=O` here?
Answer: Its activation is 153% (active).

Question: Which activation does the source give for `O=C1OC(c2ccc(F)cc2)=N/C1=C\c1ccc(Br)o1` here?
Answer: Its activation is 228% (active).

Question: With `CCN(Cc1cc2cc(OC)ccc2[nH]c1=O)C(=O)c1ccncc1` as the compound, how does the outcome read?
Answer: The outcome was “inactive”.

Question: Which outcome does the source give for `COc1ccc(CN(C)C(=O)c2ccc3ccccc3n2)cc1F` here?
Answer: The outcome was “inactive”.

Question: For `Cc1nn(CCc2nn[nH]n2)c2nc(-c3ccc(C4CCCCC4)cc3)cc(C(F)(F)F)c12`, which activation is on record?
Answer: Its activation is 296% (active).

Question: Which outcome does the source give for `CS(=O)(=O)N1CCC(C(=O)Nc2ccc(OCc3ccccc3)cc2)CC1` here?
Answer: Its outcome is “inactive”.

Question: For `Cc1ccc(Oc2ccc(NC(=O)Cn3ccsc3=N)cc2)cc1`, which outcome is on record?
Answer: Its outcome is “inactive”.

Question: Which activation does the source give for `N#C/C(=C\c1ccc(-c2ccccc2[N+](=O)[O-])o1)C(=O)Nc1nc(-c2cccs2)cs1` here?
Answer: Its activation is 208% (active).

Question: With `COc1ccc(NC(=S)NC(=O)c2ccccc2Cl)cc1` as the compound, how does the outcome read?
Answer: Its outcome is “inactive”.

Question: For `S=c1[nH]cnc2scc(-c3ccccc3)c12`, which activation is on record?
Answer: Its activation is 192% (active).

Question: With `CC(C)n1cc(NC(=O)c2cc(-c3ccccc3)on2)cn1` as the compound, how does the activation read?
Answer: The activation was 182% (active).

Question: With `COc1ccc(-c2cc3nc(C)c(CCC(=O)NC(C)CCc4ccco4)c(C)n3n2)c(OC)c1` (stereo not given) as the compound, how does the outcome read?
Answer: Its outcome is “inactive”.

Question: For `Oc1oc(-c2cccc3ccccc23)nc1/C=N/c1nccs1`, which outcome is on record?
Answer: The outcome was “inactive”.

Question: For `COC(=O)C1C(c2ccc(OC)c(OC)c2)NC(c2ccc(OC)c(OC)c2)C(C(=O)OC)S1(=O)=O` (stereo not given), which outcome is on record?
Answer: The outcome was “inactive”.

Question: Which activation does the source give for `COc1ccc(C)cc1NC(=O)C(=O)NNC(=O)c1ccco1` here?
Answer: Its activation is 377% (active).

Question: Which outcome does the source give for `CN(C)S(=O)(=O)c1ccc(Cl)c(NC(=O)CN2CCCCCC2)c1` here?
Answer: Its outcome is “inactive”.

Question: With `CCCN(CCC)C(=S)NC(=O)c1ccc(-c2ccccc2)cc1` as the compound, how does the activation read?
Answer: Its activation is 436% (active).

Question: For `Cc1nnc(SCC(=O)N(Cc2ccccc2)C(C)C)n1-c1ccccc1`, which outcome is on record?
Answer: The outcome was “inactive”.

Question: For `CCCCCCCCCCCCN1[C@@H](CC(=O)O)c2cc(F)ccc2S1(=O)=O`, which activation is on record?
Answer: The activation was 230% (active).

Question: With `CC1CCN(c2ncnc3ccccc23)CC1` as the compound, how does the outcome read?
Answer: Its outcome is “inactive”.

Question: Which activation does the source give for `O=c1ccc(N=Nc2ccccc2)ccc1O` here?
Answer: Its activation is 322% (active).

Question: Which activation does the source give for `CC1CCN(C(=S)NC(=O)c2cccc([N+](=O)[O-])c2)CC1` here?
Answer: The activation was 207% (active).

Question: Which outcome does the source give for `CSC(C(=O)c1cc2ccccc2o1)c1ccccc1` (stereo not given) here?
Answer: Its outcome is “inactive”.

Question: With `CCc1ccc(-c2c(C)sc(NC(C)=O)c2C(N)=O)cc1` as the compound, how does the outcome read?
Answer: Its outcome is “inactive”.

Question: For `COC(=O)C1CCCN1C(=O)COc1ccc(Br)cc1Cl` (stereo not given), which activation is on record?
Answer: Its activation is 206% (active).

Question: With `CC1=C(C)/C(=N\OS(=O)(=O)c2ccccc2)C=CC1=O` as the compound, how does the outcome read?
Answer: The outcome was “inactive”.

Question: Which outcome does the source give for `O=C(NC(=S)Nc1ccccc1N1CCOCC1)c1sc2ccccc2c1Cl` here?
Answer: Its outcome is “inactive”.

Question: With `COC(=O)c1sc(NC(=S)NC(=O)c2ccccc2F)nc1C` as the compound, how does the outcome read?
Answer: Its outcome is “inactive”.

Question: For `CN(C)c1ccc(C(=O)Nc2nnc(C3=COCCO3)o2)cc1`, which outcome is on record?
Answer: The outcome was “inactive”.

Question: With `CNC(=O)c1cc(-c2ccc(Cl)cc2)n(-c2ccccc2)n1` as the compound, how does the outcome read?
Answer: The outcome was “inactive”.

Question: For `NC(N)=N/N=C/c1ccccc1OC(F)F`, which outcome is on record?
Answer: Its outcome is “inactive”.

Question: Which outcome does the source give for `Cc1ccc(C(=O)NCCC(=O)NCc2cc(=O)n(C)c(=O)n2C)cc1` here?
Answer: The outcome was “inactive”.

Question: For `O=C(CN(c1ccc(Cl)cc1)S(=O)(=O)c1ccc(Cl)c([N+](=O)[O-])c1)NCCc1ccc(F)cc1`, which outcome is on record?
Answer: The outcome was “inactive”.

Question: Which activation does the source give for `COc1ccc(-n2cc(-c3ccccc3)c3c(=S)nc[nH]c32)cc1` here?
Answer: Its activation is 137% (active).

Question: For `O=C(NC(=S)Nc1nc2ccc(F)cc2s1)c1ccco1`, which activation is on record?
Answer: Its activation is 282% (active).

Question: For `Cc1ccc(NC(=O)CCS(=O)(=O)c2cccc3nonc23)c(Br)c1`, which outcome is on record?
Answer: Its outcome is “inactive”.

Question: For `O=c1c2cc(Cl)ccc2nc(-c2ccc([N+](=O)[O-])cc2)n1O`, which activation is on record?
Answer: The activation was 445% (active).

Question: Which outcome does the source give for `CC(=O)N[C@H]1[C@H](OC2CCCCC2)O[C@H](COC(C)=O)[C@@H](OC(C)=O)[C@@H]1OC(C)=O` here?
Answer: The outcome was “inactive”.

Question: For `O=C(NNc1nc2c(F)cccc2s1)c1cc(=O)c2ccccc2o1`, which outcome is on record?
Answer: Its outcome is “inactive”.

Question: For `CSc1ccccc1C(=O)NC1CCCc2ccccc21` (stereo not given), which outcome is on record?
Answer: The outcome was “inactive”.

Molecular target: Potassium voltage-gated channel subfamily KQT member 1 (Homo sapiens) (UniProt P51787)
Sequence (P51787 whole entry, looked up): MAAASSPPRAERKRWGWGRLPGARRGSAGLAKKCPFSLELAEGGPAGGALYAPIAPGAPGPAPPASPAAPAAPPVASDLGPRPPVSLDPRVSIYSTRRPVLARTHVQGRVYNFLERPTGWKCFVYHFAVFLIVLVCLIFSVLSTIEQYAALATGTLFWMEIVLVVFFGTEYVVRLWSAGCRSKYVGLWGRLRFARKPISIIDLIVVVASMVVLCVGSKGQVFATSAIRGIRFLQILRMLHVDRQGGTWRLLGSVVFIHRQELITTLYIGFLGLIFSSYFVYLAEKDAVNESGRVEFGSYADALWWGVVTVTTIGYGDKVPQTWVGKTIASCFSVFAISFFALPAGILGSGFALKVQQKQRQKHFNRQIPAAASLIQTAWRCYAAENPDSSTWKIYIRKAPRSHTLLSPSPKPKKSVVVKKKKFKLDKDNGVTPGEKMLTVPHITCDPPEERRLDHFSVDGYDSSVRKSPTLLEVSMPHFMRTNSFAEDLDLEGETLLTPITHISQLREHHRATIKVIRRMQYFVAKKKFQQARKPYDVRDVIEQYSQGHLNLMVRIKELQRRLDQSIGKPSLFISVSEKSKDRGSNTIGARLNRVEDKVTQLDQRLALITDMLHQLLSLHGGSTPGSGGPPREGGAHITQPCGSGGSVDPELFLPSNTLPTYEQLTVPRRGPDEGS
Assay: enhancement of KCNQ1 channel thallium flux – FluxOR thallium flux, CHO cells, duplicates, confirmation (AID 493007);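 for outcome: cells depolarized by a potassium plus thallium sulfate stimulus after compound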;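 for potentiation: 0% = buffer-only wells and 100% = R-L3 activator control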
Conditions: KCNQ1 cell line, FluxOR thallium flux fluorescence, at 10 µM; active compounds read high, % of reference activator effect, buffer zero
Summary of the method: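 Assay system: CHO cells carrying KCNQ1 | Controls: Buffer and R-L3 controls | Schedule: FluxOR dye loading 90 min, compound exposure 20 min, room temperature | Read-out: Baseline-normalized fluorescence change, percent of buffer-to-R-L3 range | Replicates: Each compound tested in duplicate | Technique: Kinetic thallium influx fluorescence with FluxOR dye, 10 s baseline, 110 s post-stimulus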

Question: With `CCCn1c(=S)[nH]c2ccccc2c1=O` as the compound, how does the potentiation read?
Answer: Its potentiation is 18.5% (active).

Question: Which potentiation does the source give for `O=C1OC(c2ccc(F)cc2)=N/C1=C\c1ccc(Br)o1` here?
Answer: The potentiation was 80.5% (active).

Question: With `CCN(Cc1cc2cc(OC)ccc2[nH]c1=O)C(=O)c1ccncc1` as the compound, how does the outcome read?
Answer: The outcome was “inactive”.

Question: With `COc1ccc(CN(C)C(=O)c2ccc3ccccc3n2)cc1F` as the compound, how does the outcome read?
Answer: Its outcome is “inactive”.

Question: For `Cc1nn(CCc2nn[nH]n2)c2nc(-c3ccc(C4CCCCC4)cc3)cc(C(F)(F)F)c12`, which potentiation is on record?
Answer: Its potentiation is 58% (active).

Question: With `CS(=O)(=O)N1CCC(C(=O)Nc2ccc(OCc3ccccc3)cc2)CC1` as the compound, how does the outcome read?
Answer: Its outcome is “inactive”.

Question: With `Cc1ccc(Oc2ccc(NC(=O)Cn3ccsc3=N)cc2)cc1` as the compound, how does the outcome read?
Answer: Its outcome is “inactive”.

Question: With `N#C/C(=C\c1ccc(-c2ccccc2[N+](=O)[O-])o1)C(=O)Nc1nc(-c2cccs2)cs1` as the compound, how does the potentiation read?
Answer: Its potentiation is 56% (active).

Question: For `COc1ccc(NC(=S)NC(=O)c2ccccc2Cl)cc1`, which outcome is on record?
Answer: The outcome was “inactive”.

Question: For `S=c1[nH]cnc2scc(-c3ccccc3)c12`, which potentiation is on record?
Answer: The potentiation was 52% (active).

Question: Which potentiation does the source give for `CC(C)n1cc(NC(=O)c2cc(-c3ccccc3)on2)cn1` here?
Answer: The potentiation was 35.5% (active).

Question: For `COc1ccc(-c2cc3nc(C)c(CCC(=O)NC(C)CCc4ccco4)c(C)n3n2)c(OC)c1` (stereo not given), which outcome is on record?
Answer: Its outcome is “inactive”.

Question: Which potentiation does the source give for `Oc1oc(-c2cccc3ccccc23)nc1/C=N/c1nccs1` here?
Answer: Its potentiation is 48.5% (active).

Question: With `COC(=O)C1C(c2ccc(OC)c(OC)c2)NC(c2ccc(OC)c(OC)c2)C(C(=O)OC)S1(=O)=O` (stereo not given) as the compound, how does the outcome read?
Answer: Its outcome is “inactive”.

Question: With `COc1ccc(C)cc1NC(=O)C(=O)NNC(=O)c1ccco1` as the compound, how does the potentiation read?
Answer: Its potentiation is 109% (active).

Question: For `CN(C)S(=O)(=O)c1ccc(Cl)c(NC(=O)CN2CCCCCC2)c1`, which outcome is on record?
Answer: The outcome was “inactive”.

Question: Which potentiation does the source give for `CCCN(CCC)C(=S)NC(=O)c1ccc(-c2ccccc2)cc1` here?
Answer: Its potentiation is 248% (active).

Question: Which outcome does the source give for `Cc1nnc(SCC(=O)N(Cc2ccccc2)C(C)C)n1-c1ccccc1` here?
Answer: Its outcome is “inactive”.

Question: For `CCCCCCCCCCCCN1[C@@H](CC(=O)O)c2cc(F)ccc2S1(=O)=O`, which potentiation is on record?
Answer: Its potentiation is 76% (active).

Question: With `CC1CCN(c2ncnc3ccccc23)CC1` as the compound, how does the outcome read?
Answer: The outcome was “inactive”.

Question: For `O=c1ccc(N=Nc2ccccc2)ccc1O`, which potentiation is on record?
Answer: The potentiation was 138% (active).

Question: For `CC1CCN(C(=S)NC(=O)c2cccc([N+](=O)[O-])c2)CC1`, which potentiation is on record?
Answer: Its potentiation is 41.5% (active).

Question: Which outcome does the source give for `CSC(C(=O)c1cc2ccccc2o1)c1ccccc1` (stereo not given) here?
Answer: The outcome was “inactive”.

Question: With `CCc1ccc(-c2c(C)sc(NC(C)=O)c2C(N)=O)cc1` as the compound, how does the outcome read?
Answer: The outcome was “inactive”.

Question: With `COC(=O)C1CCCN1C(=O)COc1ccc(Br)cc1Cl` (stereo not given) as the compound, how does the potentiation read?
Answer: Its potentiation is 48.5% (active).

Question: With `CC1=C(C)/C(=N\OS(=O)(=O)c2ccccc2)C=CC1=O` as the compound, how does the outcome read?
Answer: The outcome was “inactive”.

Question: Which potentiation does the source give for `O=C(NC(=S)Nc1ccccc1N1CCOCC1)c1sc2ccccc2c1Cl` here?
Answer: Its potentiation is 34% (active).

Question: For `COC(=O)c1sc(NC(=S)NC(=O)c2ccccc2F)nc1C`, which outcome is on record?
Answer: Its outcome is “inactive”.

Question: For `CN(C)c1ccc(C(=O)Nc2nnc(C3=COCCO3)o2)cc1`, which outcome is on record?
Answer: Its outcome is “inactive”.

Question: For `CNC(=O)c1cc(-c2ccc(Cl)cc2)n(-c2ccccc2)n1`, which outcome is on record?
Answer: Its outcome is “inactive”.

Question: For `NC(N)=N/N=C/c1ccccc1OC(F)F`, which outcome is on record?
Answer: Its outcome is “inactive”.

Question: Which outcome does the source give for `Cc1ccc(C(=O)NCCC(=O)NCc2cc(=O)n(C)c(=O)n2C)cc1` here?
Answer: The outcome was “inactive”.

Question: With `O=C(CN(c1ccc(Cl)cc1)S(=O)(=O)c1ccc(Cl)c([N+](=O)[O-])c1)NCCc1ccc(F)cc1` as the compound, how does the outcome read?
Answer: The outcome was “inactive”.

Question: For `COc1ccc(-n2cc(-c3ccccc3)c3c(=S)nc[nH]c32)cc1`, which potentiation is on record?
Answer: Its potentiation is 38% (active).

Question: For `O=C(NC(=S)Nc1nc2ccc(F)cc2s1)c1ccco1`, which potentiation is on record?
Answer: Its potentiation is 132% (active).

Question: For `Cc1ccc(NC(=O)CCS(=O)(=O)c2cccc3nonc23)c(Br)c1`, which outcome is on record?
Answer: The outcome was “inactive”.

Question: With `O=c1c2cc(Cl)ccc2nc(-c2ccc([N+](=O)[O-])cc2)n1O` as the compound, how does the potentiation read?
Answer: The potentiation was 193% (active).

Question: For `CC(=O)N[C@H]1[C@H](OC2CCCCC2)O[C@H](COC(C)=O)[C@@H](OC(C)=O)[C@@H]1OC(C)=O`, which outcome is on record?
Answer: The outcome was “inactive”.

Question: For `O=C(NNc1nc2c(F)cccc2s1)c1cc(=O)c2ccccc2o1`, which outcome is on record?
Answer: Its outcome is “inactive”.

Question: Which outcome does the source give for `CSc1ccccc1C(=O)NC1CCCc2ccccc21` (stereo not given) here?
Answer: The outcome was “inactive”.
